Here are results for three compounds from publication PMC3217223 (Bioorganic & Medicinal Chemistry, 2009).

Where a name gives a salt, the structure may show the parent alone.

The test system of one experiment is vaccinia virus. It is filed as cell-based.
For experiment [1], the system named is vesicular stomatitis virus. It is filed as cell-based.
Another experiment concerns influenza virus A/H1N1. Format: cell-based, influenza virus A/Puerto Rico/8/34 (H1N1). Conditions: influenza virus A/H1N1 (A/Puerto Rico/8/34); microscopy and MTS assay. In general terms: Tetrazolium assays rely on reduction of a dye to a coloured formazan, in cell work by metabolically active cells.
In a further experiment the test system is sindbis virus. Format: cell-based. Conditions: microscopy and MTS assay.
For experiment [2], the system named is respiratory syncytial virus. It is filed as cell-based. Conditions: microscopy and MTS assay.
For experiment [3], the system named is herpes simplex virus type 2. It is filed as cell-based. Conditions: microscopy and MTS assay.
The test system of another experiment is influenza virus B. It is filed as cell-based, influenza virus B/Hong Kong/5/72. Conditions: influenza virus B (B/Hong Kong/5/72); microscopy and MTS assay.
The test system of a further experiment is Coxsackievirus B4. Format: cell-based. Conditions: microscopy and MTS assay.
A further experiment has as its system feline coronavirus. Format: cell-based. Conditions: microscopy and MTS assay.
For the next experiment, the system named is influenza virus A/H3N2. Format: cell-based, influenza virus A/Hong Kong/7/87 (H3N2). Conditions: influenza virus A/H3N2 (A/Hong Kong/7/87); microscopy and MTS assay.
The next experiment has as its system NMDA receptors. It is filed as cell-based. Conditions: cerebellar granule neurons, glutamate or NMDA 100 μM + glycine 10 μM.
In the next experiment the test system is parainfluenza-3 virus. Format: cell-based. Conditions: microscopy and MTS assay.
Experiment [4] relates to herpes simplex virus type 1. It is filed as cell-based. Conditions: microscopy and MTS assay.
The subject of a further experiment is Reovirus-1. Format: cell-based. Conditions: microscopy and MTS assay.
The subject of experiment [5] is bloodstream form T. brucei (strain 427). The experiment in a line: T. brucei culturing and drug test. It is filed as cell-based, Trypanosoma brucei. Conditions: at concentrations up to 5 mg mL^−1. The procedure, abridged:
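Parasites were kept at 37 °C in modified Iscove's medium (pH 7.4) and grown for 48 h with a range of test compound concentrations. Cell density at each concentration was counted by hemocytometer and expressed as percent of untreated control growth. Concentrations giving 50% and 90% growth inhibition (IC₅₀, IC₉₀) were determined. Run in triplicate.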

A further experiment deals with Punta Toro virus. It is filed as cell-based. Conditions: microscopy and MTS assay.

`c1ccc(CNC23CC4CC(CC(C4)O2)C3)cc1` [Compound 2a, N-Benzyl(2-oxaadamant-1-yl)amine hydrochloride]: the Antiviral activity result with vaccinia virus is “None of the tested compounds displayed activity”; in experiment [1], “None of the tested compounds displayed activity”; in the experiment with influenza virus A/H1N1, “none of the compounds was found to be active”; in the experiment on sindbis virus, “None of the tested compounds displayed activity”; in experiment [2], “None of the tested compounds displayed activity”; in [3] it was “None of the tested compounds displayed activity”. The Antiviral activity entry is on record as “none of the compounds was found to be active” with influenza virus B; “None of the tested compounds displayed activity” in the experiment on Coxsackievirus B4; “None of the tested compounds displayed activity” with feline coronavirus; “none of the compounds was found to be active” in the experiment on influenza virus A/H3N2; “None of the tested compounds displayed activity” with parainfluenza-3 virus; “None of the tested compounds displayed activity” in experiment [4]. Besides, the Antiviral activity result in the experiment on Reovirus-1 and in the experiment with Punta Toro virus was “None of the tested compounds displayed activity” in each case. In the experiment with NMDA receptors, the “NMDA receptor antagonism (in words)” value was “inactive”. Also, the “Trypanocidal activity (in words)” value in experiment [5] was “no activity”.

As for `CNC12CC3CC(CC(C3)O1)C2` [Compound 4, N-Methyl(2-oxaadamant-1-yl)amine hydrochloride], the Antiviral activity entry with vaccinia virus is reported as “None of the tested compounds displayed activity”; in experiment [1], “None of the tested compounds displayed activity”; in the experiment with influenza virus A/H1N1, “none of the compounds was found to be active”; with sindbis virus it was “None of the tested compounds displayed activity”; in experiment [2], “None of the tested compounds displayed activity”; in experiment [3] it was “None of the tested compounds displayed activity”. Besides, the Antiviral activity result is given as “none of the compounds was found to be active” with influenza virus B; “None of the tested compounds displayed activity” in the experiment with Coxsackievirus B4; “None of the tested compounds displayed activity” with feline coronavirus; “none of the compounds was found to be active” in the experiment on influenza virus A/H3N2; “None of the tested compounds displayed activity” in the experiment with parainfluenza-3 virus; “None of the tested compounds displayed activity” in experiment [4]. Further, the Antiviral activity result in the experiment with Reovirus-1 and in the experiment with Punta Toro virus was “None of the tested compounds displayed activity” throughout. The “NMDA receptor antagonism (in words)” value in the experiment with NMDA receptors was “inactive”. For the same compound, the “Trypanocidal activity (in words)” value in experiment [5] is “no activity”.

For the compound `NC12CC3CC(CC(C3)O1)C2` [Compound 7, (2-Oxaadamant-1-yl)amine hydrochloride], the Antiviral activity entry in the experiment with vaccinia virus is on record as “None of the tested compounds displayed activity”; in [1], “None of the tested compounds displayed activity”; with influenza virus A/H1N1, “none of the compounds was found to be active”; in the experiment on sindbis virus, “None of the tested compounds displayed activity”; in experiment [2], “None of the tested compounds displayed activity”; in experiment [3] it was “None of the tested compounds displayed activity”. In addition, the Antiviral activity entry in the experiment on influenza virus B was “none of the compounds was found to be active”; in the experiment with Coxsackievirus B4, “None of the tested compounds displayed activity”; with feline coronavirus it was “None of the tested compounds displayed activity”; in the experiment on influenza virus A/H3N2, “none of the compounds was found to be active”; in the experiment on parainfluenza-3 virus, “None of the tested compounds displayed activity”; in experiment [4] it was “None of the tested compounds displayed activity”. Besides, the Antiviral activity result with Reovirus-1 and in the experiment with Punta Toro virus was “None of the tested compounds displayed activity” throughout. For the same compound, the “NMDA receptor antagonism (in words)” value with NMDA receptors is “inactive”. Besides, in experiment [5], the “Trypanocidal activity (in words)” value is listed as “no activity”.
